Data: ChEMBL document CHEMBL4400543, “Identification and Characterization of AES-135, a Hydroxamic Acid-Based HDAC Inhibitor That Prolongs Survival in an Orthotopic Mouse Model of Pancreatic Cancer” (J Med Chem, 2019)
Calls of active or inactive are those of the source.

Columns and labels:
[1] = target: Signal transducer and activator of transcription 3 (Homo sapiens) (UniProt P40763); assay: Inhibition of STAT3 phosphorylation at Y705 residue in human BTSC 100EF cells at 1 to 10 uM after 24 hrs by Western blot method; format: cell-based
Procedure, shortened: (§1)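 BTSCs dissociated to single cells and treated with drug or DMSO. Lysed in RIPA buffer with protease inhibitors. 20 μg lysate run on SDS-PAGE and transferred to nitrocellulose. Blocked in 5% milk, primary antibody overnight at 4 °C, then HRP secondary for 1 h.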

[2] = Cytotoxicity against mouse KPC monolayer cells assessed as reduction in tumor spheroid intensity after 72 hrs by Alamar Blue assay; format: functional, cell-based
Procedure, shortened: (§2)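 Monolayer proliferation of STR-authenticated, mycoplasma-checked patient-derived PDAC lines and mouse KPC cells. Plated at 2000 cells/well, treated 72 h, read by alamarBlue. At least triplicate, n = 3–5.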

Panc1005 [3] = assay: Cytotoxicity against human Panc 10.05 cells assessed as reduction in tumor spheroid area after 72 hrs in presence of human CAF19 cells by Alamar Blue assay; format: functional, cell-based; details: Panc1005, 72 h
Procedure, shortened: (§3)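 3D spheroids of patient-derived PDAC cells (tomato red) alone or with CAF19 cells, plus CAF cultures. Imaging read-outs: area is the μ2 of objects above a tomato red intensity threshold; intensity is summed red or green pixel fluorescence after background removal. n = 3–5.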

Pa03C [4] = assay: Cytotoxicity against human Pa03C cells assessed as reduction in tumor spheroid intensity after 72 hrs in presence of human CAF19 cells by Alamar Blue assay; format: functional, cell-based; procedure, shortened: as §3
[5] = Cytotoxicity against human MRC9 cells at 50 uM after 72 hrs by CellTiter-Blue assay; format: cell-based
Procedure, shortened: (§4)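 Cells in 10% FBS medium, 10 000 cells/well, treated 24 h after plating. Twofold dilution series from a 50.0 μM top dose to 0.097656 μM, in triplicate, 0.5% DMSO vehicle. 72 h at 37 °C, 5% CO2. CellTiter-Blue for 1–4 h, fluorescence 560/590 nm. IC50 by nonlinear regression.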

[6] = Toxicity in NSG mouse assessed as body weight loss at 60 mg/kg, ip administered daily for 4 to 5 days; format: organism-based; details: in vivo
Procedure, shortened: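 NSG mice were dosed IP daily across a range of doses for 4–5 days (n = 6). Animals were weighed before and after dosing, and toxicity was scored as percentage body-weight loss.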

[7] = target: Signal transducer and activator of transcription 3 (Homo sapiens) (UniProt P40763); assay: Inhibition of STAT3 phosphorylation at Y705 residue in human BTSC 147EF cells at 2 uM after 3 to 24 hrs by Western blot method; format: cell-based; procedure, shortened: as §1
[8] = target: Histone deacetylase 11 (Homo sapiens) (UniProt Q96DB2); assay: Inhibition of recombinant human HDAC11 expressed in SF9 baculoviral system at 10 uM using FAM-labeled acetylated peptide as substrate by EMSA relative to control
Procedure, shortened: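 Full-length recombinant human HDACs from an Sf9 baculovirus system. Single-point screen at 10 μM by microfluidic mobility-shift assay with FAM-labeled acetylated peptide substrate. Buffer: 100 mM HEPES pH 7.5, 25 mM KCl, 0.1% BSA, 0.01% Triton X-100, 1% DMSO. % inhibition from product/(substrate + product) against no-inhibitor and no-enzyme controls.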

MOLM-13 = assay: Cytotoxicity against human MOLM13 cells at 50 uM after 72 hrs by CellTiter-Blue assay; format: functional, cell-based; procedure, shortened: as §4
[9] = target: Histone deacetylase 8 (Homo sapiens) (UniProt Q9BY41); assay: Inhibition of recombinant human HDAC8 expressed in SF9 baculoviral system at 10 uM using FAM-labeled acetylated peptide as substrate by EMSA relative to control
Procedure, shortened: (§5)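 Single-point screen at 10 μM compound, using full-length recombinant human enzyme expressed in Sf9 cells. Buffer was HEPES pH 7.5 with KCl, BSA and Triton X-100, and 1% DMSO. Final enzyme was 0.5 nM for HDAC3, 60 nM for HDAC6 and 5.0 nM for HDAC8, with 1 μM FAM-acetylated peptide. Percent inhibition was derived from the product sum ratio relative to DMSO-only (0%) and no-enzyme (100%) controls.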

Panc1005 [10] = assay: Cytotoxicity against human Panc 10.05 cells assessed as reduction in tumor spheroid area after 72 hrs by Alamar Blue assay; format: functional, cell-based; details: Panc1005, 72 h; procedure, shortened: as §3
[11] = Intrinsic clearance in ICR/CD1 mouse hepatocytes assessed per million cells at 1 uM up to 120 mins by LC-MS/MS analysis; format: ADME, cell-based, Hepatocyte; details: 2 h
[12] = target: Signal transducer and activator of transcription 3 (Homo sapiens) (UniProt P40763); assay: Inhibition of STAT3 phosphorylation at S727 residue in human BTSC 100EF cells at 1 to 10 uM after 24 hrs by Western blot method; format: cell-based; procedure, shortened: as §1
Pa03C [13] = assay: Cytotoxicity against human Pa03C cells assessed as reduction in tumor spheroid area after 72 hrs in presence of human CAF19 cells by Alamar Blue assay; format: functional, cell-based; procedure, shortened: as §3
[14] = Cytotoxicity against human Pa02C monolayer cells assessed as reduction in tumor spheroid intensity after 72 hrs by Alamar Blue assay; format: functional, cell-based; procedure, shortened: as §2
[15] = Drug uptake in NSG mouse serum at 20 mg/kg, ip administered as single dose and measured at 1 hr by HPLC-MS/MS analysis; format: ADME, organism-based; details: read-out: Drug uptake
Procedure, shortened: (§6)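 NSG mice given a single 20 mg/kg IP dose in Cremophor EL/EtOH (1:1, 4% final volume)/sterile saline. Tail-vein blood at 0.5, 1, 2, 4, 8 and 24 h, n = 2. Drug quantified in serum/plasma. Half-life and clearance calculated assuming 100% bioavailability.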

MV4-11 = assay: Cytotoxicity against human MV4-11 cells at 50 uM after 72 hrs by CellTiter-Blue assay; format: functional, cell-based; procedure, shortened: as §4
[16] = Drug uptake in NSG mouse serum at 20 mg/kg, ip administered as single dose and measured at 4 hrs by HPLC-MS/MS analysis; format: ADME, organism-based; details: read-out: Drug uptake; procedure, shortened: as §6
[17] = target: Protein deacetylase HDAC6 (Homo sapiens) (UniProt Q9UBN7); assay: Inhibition of recombinant human HDAC6 expressed in SF9 baculoviral system at 10 uM using FAM-labeled acetylated peptide as substrate by EMSA relative to control; procedure, shortened: as §5
[18] = target: Signal transducer and activator of transcription 3 (Homo sapiens) (UniProt P40763); assay: Inhibition of STAT3 phosphorylation at Y705 residue in human MDA-MB-231 cells up to 30 uM after 5 hrs by Western blot method; format: cell-based
Procedure, shortened: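 Run on 4–15% SDS-PAGE and transferred to PVDF. Primary antibodies 1:1000 overnight at 4 °C, HRP or fluorescent secondary 1:5000, ECL detection, β-actin loading control.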

Pa03C [19] = assay: Cytotoxicity against human Pa03C cells assessed as reduction in tumor spheroid area after 72 hrs by Alamar Blue assay; format: functional, cell-based; procedure, shortened: as §3
Pa03C [20] = assay: Cytotoxicity against human Pa03C monolayer cells assessed as reduction in tumor spheroid intensity after 72 hrs by Alamar Blue assay; format: functional, cell-based; procedure, shortened: as §2
[21] = Drug uptake in NSG mouse serum at 20 mg/kg, ip administered as single dose and measured at 8 hrs by HPLC-MS/MS analysis; format: ADME, organism-based; details: read-out: Drug uptake; procedure, shortened: as §6
[22] = Cytotoxicity against human […] cells assessed as reduction in tumor spheroid area after 72 hrs by Alamar Blue assay; format: cell-based; procedure, shortened: as §3
Histone deacetylase 3 = Histone deacetylase 3 (Homo sapiens, UniProt O15379); assay: Inhibition of recombinant human HDAC3 expressed in SF9 baculoviral system at 10 uM using FAM-labeled acetylated peptide as substrate by EMSA relative to control; procedure, shortened: as §5
[23] = Selectivity ratio of IC50 for human CAF19 cells to IC50 for human Panc 10.05 cells
[24] = Drug recovery in CD1 mouse plasma after 6 hrs by LC-ESI MS analysis; format: ADME, cell-free; details: read-out: Drug recovery

Sequence of Signal transducer and activator of transcription 3 (Homo sapiens) (P40763 whole entry): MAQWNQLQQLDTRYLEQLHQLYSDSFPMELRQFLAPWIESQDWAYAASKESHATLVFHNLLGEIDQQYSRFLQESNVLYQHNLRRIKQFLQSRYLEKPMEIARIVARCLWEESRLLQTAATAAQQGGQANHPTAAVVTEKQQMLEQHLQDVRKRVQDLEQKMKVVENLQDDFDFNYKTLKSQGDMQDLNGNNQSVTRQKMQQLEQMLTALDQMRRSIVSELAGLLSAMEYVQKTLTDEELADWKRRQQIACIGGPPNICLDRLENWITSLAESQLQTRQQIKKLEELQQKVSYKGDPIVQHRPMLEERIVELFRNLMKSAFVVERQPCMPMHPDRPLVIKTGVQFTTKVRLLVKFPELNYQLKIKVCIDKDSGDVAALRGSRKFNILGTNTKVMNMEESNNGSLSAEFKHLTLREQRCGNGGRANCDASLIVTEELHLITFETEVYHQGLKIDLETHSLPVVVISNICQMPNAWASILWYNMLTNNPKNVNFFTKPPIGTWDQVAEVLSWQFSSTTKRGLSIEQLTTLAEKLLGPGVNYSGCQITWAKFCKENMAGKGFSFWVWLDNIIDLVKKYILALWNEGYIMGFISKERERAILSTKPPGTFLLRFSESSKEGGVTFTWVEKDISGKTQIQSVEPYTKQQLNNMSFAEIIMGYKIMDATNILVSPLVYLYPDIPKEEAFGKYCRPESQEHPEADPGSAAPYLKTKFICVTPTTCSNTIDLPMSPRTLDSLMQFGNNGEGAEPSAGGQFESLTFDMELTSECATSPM
Sequence of Histone deacetylase 11 (Homo sapiens) (Q96DB2 whole entry): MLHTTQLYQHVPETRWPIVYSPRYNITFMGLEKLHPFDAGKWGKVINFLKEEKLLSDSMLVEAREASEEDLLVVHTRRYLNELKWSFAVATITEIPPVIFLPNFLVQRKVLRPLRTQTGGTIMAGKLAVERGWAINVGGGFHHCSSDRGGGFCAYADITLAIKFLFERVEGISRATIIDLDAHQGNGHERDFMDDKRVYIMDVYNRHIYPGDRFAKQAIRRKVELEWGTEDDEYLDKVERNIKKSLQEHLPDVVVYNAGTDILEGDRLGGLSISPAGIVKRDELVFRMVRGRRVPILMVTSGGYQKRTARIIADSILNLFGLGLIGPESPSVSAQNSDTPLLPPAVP
Sequence of Histone deacetylase 8 (Homo sapiens) (Q9BY41 whole entry): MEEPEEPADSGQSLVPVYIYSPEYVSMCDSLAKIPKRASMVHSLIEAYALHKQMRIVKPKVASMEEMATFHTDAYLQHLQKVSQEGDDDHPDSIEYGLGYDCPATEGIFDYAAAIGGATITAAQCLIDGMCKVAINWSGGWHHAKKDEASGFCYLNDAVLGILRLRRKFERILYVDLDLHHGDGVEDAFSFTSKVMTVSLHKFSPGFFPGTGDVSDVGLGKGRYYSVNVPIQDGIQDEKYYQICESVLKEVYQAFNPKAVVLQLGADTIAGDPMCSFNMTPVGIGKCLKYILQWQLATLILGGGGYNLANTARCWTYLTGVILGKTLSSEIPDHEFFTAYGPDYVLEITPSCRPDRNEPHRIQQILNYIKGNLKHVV
Sequence of Histone deacetylase 3 (O15379 whole entry): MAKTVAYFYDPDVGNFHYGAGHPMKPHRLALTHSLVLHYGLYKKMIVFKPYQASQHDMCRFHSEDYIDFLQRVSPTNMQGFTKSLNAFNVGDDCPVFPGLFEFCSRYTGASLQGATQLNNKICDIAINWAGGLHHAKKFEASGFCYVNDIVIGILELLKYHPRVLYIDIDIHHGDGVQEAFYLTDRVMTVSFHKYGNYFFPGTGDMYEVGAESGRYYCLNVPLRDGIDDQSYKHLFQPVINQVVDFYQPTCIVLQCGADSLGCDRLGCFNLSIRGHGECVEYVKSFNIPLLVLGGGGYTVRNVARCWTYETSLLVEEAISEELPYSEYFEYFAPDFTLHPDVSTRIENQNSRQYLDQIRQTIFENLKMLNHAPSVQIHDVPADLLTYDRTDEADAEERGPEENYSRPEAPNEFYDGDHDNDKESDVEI
Sequence of Protein deacetylase HDAC6 (Homo sapiens) (Q9UBN7 whole entry): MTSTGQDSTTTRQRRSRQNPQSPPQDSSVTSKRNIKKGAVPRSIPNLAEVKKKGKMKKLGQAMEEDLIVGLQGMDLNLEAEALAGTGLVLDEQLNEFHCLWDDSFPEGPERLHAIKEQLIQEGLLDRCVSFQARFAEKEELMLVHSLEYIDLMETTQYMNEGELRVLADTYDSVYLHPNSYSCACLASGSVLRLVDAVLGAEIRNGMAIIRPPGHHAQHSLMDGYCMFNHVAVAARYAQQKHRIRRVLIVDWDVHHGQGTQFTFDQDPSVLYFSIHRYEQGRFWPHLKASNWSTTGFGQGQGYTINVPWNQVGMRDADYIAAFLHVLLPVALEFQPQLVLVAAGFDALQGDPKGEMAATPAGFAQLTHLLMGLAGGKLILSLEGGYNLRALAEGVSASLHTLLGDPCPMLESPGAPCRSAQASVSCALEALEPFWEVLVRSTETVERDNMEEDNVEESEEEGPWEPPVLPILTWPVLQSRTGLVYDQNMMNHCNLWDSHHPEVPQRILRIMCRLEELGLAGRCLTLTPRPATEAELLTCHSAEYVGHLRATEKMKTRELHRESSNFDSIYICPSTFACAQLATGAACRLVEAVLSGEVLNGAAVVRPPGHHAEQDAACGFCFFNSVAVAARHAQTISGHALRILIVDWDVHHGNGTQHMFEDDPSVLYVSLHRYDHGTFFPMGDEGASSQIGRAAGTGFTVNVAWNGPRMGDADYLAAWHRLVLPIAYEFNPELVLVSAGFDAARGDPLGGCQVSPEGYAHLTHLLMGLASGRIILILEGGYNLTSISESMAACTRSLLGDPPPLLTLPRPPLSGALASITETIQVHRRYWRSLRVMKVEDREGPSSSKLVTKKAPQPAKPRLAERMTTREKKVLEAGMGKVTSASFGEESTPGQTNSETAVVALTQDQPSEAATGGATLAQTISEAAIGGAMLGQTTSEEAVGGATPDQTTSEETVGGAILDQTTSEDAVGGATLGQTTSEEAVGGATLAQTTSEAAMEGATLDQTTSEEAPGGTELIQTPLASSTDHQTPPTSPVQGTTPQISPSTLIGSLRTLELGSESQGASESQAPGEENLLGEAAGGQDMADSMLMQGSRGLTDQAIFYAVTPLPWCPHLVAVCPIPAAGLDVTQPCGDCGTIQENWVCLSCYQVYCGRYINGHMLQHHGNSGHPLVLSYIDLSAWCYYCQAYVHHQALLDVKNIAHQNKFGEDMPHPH

In the case of `CC(C)(C)c1ccc(CN(C(=O)CN(Cc2c(F)c(F)c(F)c(F)c2F)S(=O)(=O)c2ccc(F)cc2)c2ccc(C(=O)NO)cc2)cc1`, the inhibition [1] is reported as “inactive”, the IC50 [2] is reported as 1300 nM and the IC50 (Panc1005 [3]) is reported as 940 nM. For the same compound, the IC50 (Pa03C [4]) was 1560 nM, the Activity [5] was “Non-Toxic” and the Activity [6] was “Non-Toxic”. The inhibition [7] was “inactive”, the inhibition [8] was 97% and the Activity (MOLM-13) was “Active”. It also gave an inhibition [9] of 94%, an IC50 (Panc1005 [10]) of 970 nM and a CLH [11] of 36 µL/min. For the same compound, the inhibition [12] was “inactive”, the IC50 (Pa03C [13]) was 1410 nM and the IC50 [14] was 4600 nM. The concentration at 1 h [15] was 5400 ng/mL, the Activity (MV4-11) was “Active” and the concentration at 4 h [16] was 3660 ng/mL. For the same compound, the inhibition [17] was 98%, the inhibition [18] was “inactive” and the IC50 (Pa03C [19]) was 1220 nM. For the same compound, the IC50 (Pa03C [20]) was 3400 nM, the concentration at 8 h [21] was 6390 ng/mL and the IC50 [22] was 4700 to 7800 nM. For the same compound, the inhibition (Histone deacetylase 3) was 98%, the “Ratio IC50” value [23] was 5 - 6 and the remaining at 6 h [24] was 16 to 20%.
